Laboratory results from ChEMBL document CHEMBL5346932, “Structure-activity relationships of actively FhuE transported rifabutin derivatives with potent activity against Acinetobacter baumannii” (Eur J Med Chem, 2023).
In brackets after ≈: the same amount, converted by molar mass.

What was measured:
[1] = test system: Acinetobacter baumannii; test: Antibacterial activity against Acinetobacter baumannii HUMC1 cultured in RPMI 1640 medium supplemented with 10% FCS assessed as bacterial growth inhibition incubated for 20 hrs by CLSI based microbroth dilution method; format: functional; details: Acinetobacter baumannii, HUMC1, 20 h, read-out: MIC
Summary of the method: (§1)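 CLSI broth microdilution in RPMI 1640 + 10% FCS in place of CAMHB. Compounds in 2-fold dilution series; inoculum 5×10^5 CFU/mL. Plates held static at 35 °C for 20 h. MIC read visually as the lowest concentration with no visible growth. […] is the reciprocal of this MIC.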

[2] = test system: Staphylococcus aureus; test: Antibacterial activity against Staphylococcus aureus USA300 UAMS-1625 assessed as bacterial growth inhibition incubated for 20 hrs by CLSI based microbroth dilution method; format: functional
Summary of the method: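 CLSI broth microdilution in CAMHB against S. aureus USA300 UAMS-1625. Compounds in 2-fold dilution series; inoculum 5×10^5 CFU/mL. Incubated without shaking at 35 °C for 20 h. MIC read visually as the lowest concentration preventing visible growth. Fold changes are relative to the rifabutin MIC.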

[3] = test system: Acinetobacter baumannii; test: Antibacterial activity against Acinetobacter baumannii HUMC1 harboring FhuE deletion mutant assessed as bacterial growth inhibition incubated for 20 hrs by CLSI based microbroth dilution method; format: functional
Summary of the method: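 Microbroth dilution per CLSI in RPMI 1640 + 10% FCS (in place of CAMHB). Compounds as 2-fold serial dilutions; inoculum 5×10^5 CFU/mL of previously described HUMC1-derived mutant strains. Incubated static at 35 °C for 20 h. MIC read visually as lowest concentration preventing visible growth.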

[4] = Inhibition of transcription in Acinetobacter baumannii HUMC1 using pVT784 as reporter plasmid preincubated for 30 mins followed by reporter plasmid addition and measured after 60 mins by Nano-Glo luciferase assay; format: functional
Summary of the method: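 Cell-free transcription/translation used A. baumannii HUMC1 extract at 1.2 mg/mL, with extract from 2xYT+P culture after a run-off step and dialysis at pH 8.2. Compound was preincubated with extract for 30 min on ice. Reporter plasmid (0.5 nM) was then added and luminescence read after 60 min at 25 °C. Compounds were tested at 8 to 0.002 mg/L in triplicate. IC50 was fit from no-compound-normalized signal.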

[5] = Drug accumulation in wild type Acinetobacter baumannii HUMC1 cultured in iron-rich CAMHB media at >=0.05 uM incubated for 10 mins by LC-MS/MS analysis; format: ADME
Summary of the method: (§2)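 5 mL of suspension was dosed from DMSO stocks (0.002–5 mM) and shaken at 150 rpm for 10 min at 37 °C. Cells were pelleted, washed, and lysed (sucrose/EDTA). LC-MS/MS MRM quantitation used caffeine-normalized standard curves in spiked lysate. Reported as amount per 5 mL; n≥2 independent replicates.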

[6] = Drug accumulation in Acinetobacter baumannii HUMC1 harboring fhuE deletion mutant cultured in iron-rich CAMHB media at <0.02 uM incubated for 10 mins by LC-MS/MS analysis; format: ADME; details: BLD = below limit of detection
Summary of the method: (§3)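 5 mL suspension dosed from DMSO stocks (0.002–5 mM), 10 min at 37 °C, 150 rpm. Cells pelleted, washed in TBS and sucrose buffers, lysed, extracted with formic acid/CH3CN/CH3OH. LC-MS/MS MRM quantification against spiked-matrix standards, caffeine internal standard. Reported as ng per 5 mL suspension; n ≥ 2 independent replicates, mean ± SEM.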

[7] = Drug accumulation in Acinetobacter baumannii HUMC1 harboring fhuE deletion mutant cultured in iron-limited RPMI medium supplemented with 10% FCS at <0.02 uM incubated for 10 mins by LC-MS/MS analysis; format: ADME; details: BLD = below limit of detection; summary of the method: as §3
[8] = Drug accumulation in Acinetobacter baumannii HUMC1 harboring fhuE deletion mutant cultured in iron-rich CAMHB media at 0.5 to 5 uM incubated for 10 mins by LC-MS/MS analysis; format: ADME; details: dose 0.5-5 µM; summary of the method: as §3
[9] = Drug accumulation in Acinetobacter baumannii HUMC1 harboring fhuE deletion mutant cultured in iron-limited RPMI medium supplemented with 10% FCS at 0.5 to 5 uM incubated for 10 mins by LC-MS/MS analysis; format: ADME; details: dose 0.5-5 µM; summary of the method: as §3
[10] = Drug accumulation in wild type Acinetobacter baumannii HUMC1 cultured in iron-limited RPMI medium supplemented with 10% FCS at 0.002 to 0.02 uM incubated for 10 mins by LC-MS/MS analysis; format: ADME; details: dose 0.002-0.02 µM; summary of the method: as §2
[11] = Drug accumulation in cytoplasm of Acinetobacter baumannii HUMC1 cultured in iron-limited RPMI medium supplemented with 10% FCS measured per 5 ml of culture medium at 0.005 uM incubated for 10 mins by LC-MS/MS analysis; format: ADME, subcellular
Summary of the method: (§4)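 The periplasm was released by cold 0.5 mM MgSO4 shock. Cells were then sonicated and DNase-treated, and a 30000 g spin separated cytoplasm from the membrane pellet. Fractions were quantified by LC-MS/MS against standard curves. Reported as ng per 5 mL; n = 4 in duplicate.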

[12] = Drug accumulation in periplasm of Acinetobacter baumannii HUMC1 cultured in iron-limited RPMI medium supplemented with 10% FCS measured per 5 ml of culture medium at 0.005 uM incubated for 10 mins by LC-MS/MS analysis; format: ADME, subcellular; summary of the method: as §4
[13] = Drug accumulation in membrane of Acinetobacter baumannii HUMC1 cultured in iron-limited RPMI medium supplemented with 10% FCS measured per 5 ml of culture medium at 0.005 uM incubated for 10 mins by LC-MS/MS analysis; format: ADME, cell membranes; summary of the method: as §4
[14] = Drug accumulation in Acinetobacter baumannii HUMC1 cultured in iron-limited RPMI medium supplemented with 10% FCS measured per 5 ml of culture medium at 0.005 uM incubated for 10 mins by LC-MS/MS analysis; format: ADME; summary of the method: as §4
[15] = Drug accumulation in cytoplasm of Acinetobacter baumannii HUMC1 cultured in iron-limited RPMI medium supplemented with 10% FCS at 0.005 uM incubated for 10 mins by LC-MS/MS analysis; format: ADME, subcellular; summary of the method: as §4
[16] = Drug accumulation in membrane of Acinetobacter baumannii HUMC1 cultured in iron-limited RPMI medium supplemented with 10% FCS at 0.005 uM incubated for 10 mins by LC-MS/MS analysis; format: ADME, cell membranes; summary of the method: as §4
[17] = Drug accumulation in periplasm of Acinetobacter baumannii HUMC1 cultured in iron-limited RPMI medium supplemented with 10% FCS at 0.005 uM incubated for 10 mins by LC-MS/MS analysis; format: ADME, subcellular; summary of the method: as §4
[18] = test system: Acinetobacter baumannii; test: Antibacterial activity against Acinetobacter baumannii HUMC1 cultured in iron-limited RPMI medium supplemented with 10% FCS assessed as inverse MIC incubated for 20 hrs by CLSI based microbroth dilution method; format: functional; summary of the method: as §1
[19] = Drug accumulation in Acinetobacter baumannii HUMC1 cultured in iron-limited RPMI medium supplemented with 10% FCS measured per 5 ml of culture medium at 0.05 uM incubated for 10 mins by LC-MS/MS analysis; format: ADME; summary of the method: as §2

Q: For `CO[C@H]1/C=C/O[C@@]2(C)Oc3c(C)c(O)c4c(c3C2=O)C2=NC3(CCN(CC(C)C)CC3)NC2=C(NC(=O)/C(C)=C\C=C\[C@H](C)[C@H](O)[C@@H](C)[C@@H](O)[C@@H](C)[C@H](OC(C)=O)[C@@H]1C)C4=O` [RIFABUTIN], which MIC [1] is on record?
A: Its MIC is 0.001 µg/mL (≈ 0.00118 µM).

Q: And the MIC [2]?
A: Its MIC is 0.016 µg/mL (≈ 0.0189 µM).

Q: What about the MIC [3] of the same compound?
A: The MIC was 0.5 µg/mL (≈ 0.59 µM).

Q: And the IC50 [4]?
A: The IC50 was 0.07 µg/mL (≈ 0.0826 µM).

Q: What about the Drug uptake [5] of the same compound?
A: The Drug uptake was “Active”.

Q: And the Drug uptake [6]?
A: The Drug uptake was “Bld”.

Q: And the Drug uptake [7]?
A: Its Drug uptake is “Bld”.

Q: And the Drug uptake [8]?
A: Its Drug uptake is “Active”.

Q: What about the Drug uptake [9] of the same compound?
A: Its Drug uptake is “Active”.

Q: And the Drug uptake [10]?
A: Its Drug uptake is “Active”.

Q: And the Drug uptake [11]?
A: Its Drug uptake is 0.02 ng.

Q: And the Drug uptake [12]?
A: Its Drug uptake is 2.66 ng.

Q: And the Drug uptake [13]?
A: Its Drug uptake is 0.69 ng.

Q: What about the Drug uptake [14] of the same compound?
A: Its Drug uptake is 12.44 ng.

Q: And the Drug uptake [15]?
A: Its Drug uptake is 79%.

Q: And the Drug uptake [16]?
A: The Drug uptake was 20%.

Q: And the Drug uptake [17]?
A: The Drug uptake was under 1%.

Q: And the 1/MIC [18]?
A: The 1/MIC was 1000 L/mg.

Q: What about the Drug uptake [19] of the same compound?
A: Its Drug uptake is 36.08 pmol.
